# ChEMBL document CHEMBL3860043, “Non-Acidic Free Fatty Acid Receptor 4 Agonists with Antidiabetic Activity” (J Med Chem, 2016)
# Calls of active or inactive are those of the source. The rule behind the calls is not given here.
# Tests used:
# [1] = molecular target: T1, Free fatty acid receptor 1 (Homo sapiens, UniProt O14842); assay: Antagonist activity against human FFA1 expressed in human Flp-In T-REx293 cells assessed as as reduction in TUG424-induced response by Fura2-AM dye based calcium mobilization assay; format: functional, cell-based
# T1 sequence (O14842 whole entry): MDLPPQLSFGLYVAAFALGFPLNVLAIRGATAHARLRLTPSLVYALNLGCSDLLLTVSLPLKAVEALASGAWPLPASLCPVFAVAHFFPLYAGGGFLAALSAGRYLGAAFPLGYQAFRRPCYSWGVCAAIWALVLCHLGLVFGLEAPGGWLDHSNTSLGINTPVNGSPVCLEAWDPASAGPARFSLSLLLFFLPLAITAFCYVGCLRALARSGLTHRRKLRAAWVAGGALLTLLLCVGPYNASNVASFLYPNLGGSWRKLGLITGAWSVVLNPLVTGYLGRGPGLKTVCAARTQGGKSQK
# Method in brief: (§1)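 Flp-In T-REx 293 cells with inducible human FFA1, seeded at 50000 cells/well and induced with 100 ng/ml doxycycline after 3-4 h adherence. Next day loaded with Fura2-AM for 45 min, washed, then preincubated 15 min in HBSS with test ligand before 300 nM agonist challenge. Fura2 340:380 ratio change read at 510 nm emission. Inhibition expressed as % reduction of the agonist response.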
# [2] = molecular target: T2, Free fatty acid receptor 4 (Homo sapiens, UniProt Q5NUL3); assay: Agonist activity at C-terminal YFP-tagged human FFA4 expressed in HEK293 cells in presence of coelentrazine h by BRET based beta-arrestin-2 interaction assay; format: cell-based
# T2 sequence (Q5NUL3 whole entry): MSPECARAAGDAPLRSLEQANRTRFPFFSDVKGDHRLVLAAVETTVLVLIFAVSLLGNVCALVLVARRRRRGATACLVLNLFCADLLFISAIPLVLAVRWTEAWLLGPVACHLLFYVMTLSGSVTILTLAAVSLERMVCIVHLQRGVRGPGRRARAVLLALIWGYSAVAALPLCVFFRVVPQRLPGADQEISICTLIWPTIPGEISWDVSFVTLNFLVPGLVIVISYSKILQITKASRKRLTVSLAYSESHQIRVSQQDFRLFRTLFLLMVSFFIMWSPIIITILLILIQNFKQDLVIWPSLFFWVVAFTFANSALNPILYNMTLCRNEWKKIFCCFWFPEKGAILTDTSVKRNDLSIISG
# Method in brief: (§2)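 HEK293 cells co-transfected with C-terminal eYFP-fused human FFA4 and β-arrestin-2–Renilla luciferase; plated 24 h post-transfection, used 24 h later. After an HBSS wash, coelenterazine h (2.5 µM) for 15 min, with ligands present for the final 5 min, 37 °C. BRET taken as the 535/475 nm emission ratio. Efficacy relative to 100 µM reference agonist. Three-parameter sigmoidal fits; mean ± S.E. of 2-4 independent experiments.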
# [3] = molecular target: T1, Free fatty acid receptor 1; assay: Antagonist activity against human FFA1 expressed in human Flp-In T-REx293 cells assessed as as reduction in 300 nM TUG424-induced response by Fura2-AM dye based calcium mobilization assay relative to untreated control; format: functional, cell-based; method in brief: as §1
# [4] = molecular target: T3, Free fatty acid receptor 4 (Homo sapiens) (UniProt Q5NUL3); assay: Agonist activity at C-terminal YFP-tagged human FFA4 expressed in HEK293 cells in presence of coelentrazine h by BRET based beta-arrestin-2 interaction assay relative to 100 uM […]; format: cell-based; method in brief: as §2
# T3 sequence (whole entry): T2 sequence (Q5NUL3 whole entry)
# [5] = molecular target: T2, Free fatty acid receptor 4; assay: Agonist activity at human FFA4 expressed in human Flp-In T-REx293 cells by Fura2-AM dye based calcium mobilization assay; format: functional, cell-based
# Method in brief: (§3)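 Flp-In T-REx 293 cells with doxycycline-inducible human FFA4 seeded at 50000 cells/well and induced overnight with 100 ng/ml doxycycline. Loaded with Fura2-AM for 45 min, washed three times in HBSS, equilibrated 15 min, then ligand added. Emission at 510 nm with 340/380 nm excitation; response is the change in 340:380 ratio. Efficacy relative to 100 µM reference agonist; 2-4 independent experiments, sigmoidal fits.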
# [6] = molecular target: T3, Free fatty acid receptor 4 (Homo sapiens); assay: Agonist activity at human FFA4 expressed in human Flp-In T-REx293 cells by Fura2-AM dye based calcium mobilization assay relative to 100 uM […]; format: functional, cell-based; method in brief: as §3
# [7] = test system: Mus musculus; assay: Toxicity in FFA4 (-/-) DIO mouse assessed as weight gain in at 10 mg/kg, po dosed daily over 3 week period administered 15 mins before oral glucose challenge on first day measured after 21 days; format: organism-based; conditions: in vivo, 504 h
# [8] = Solubility in FaSSIF solution; format: physicochemical
# [9] = test system: Mus musculus; assay: Reduction in plasma glucose level in wild type DIO mouse at 10 mg/kg, po dosed daily over 3 week period administered 15 mins before oral glucose challenge on first day by OGTT method; format: functional, organism-based
# Method in brief: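 Male wild-type and FFA4(-/-) littermates (C57Bl6 background) fed 63% high-fat diet from 6 weeks of age for 5 months. On day 0, fasted 5 h, dosed 10 mg/kg po, then given glucose 3 g/kg po 15 min later. Tail blood sampled from -30 to 180 min; glucose measured in duplicate by colorimetric glucose oxidase assay. n=9 per group; two-way ANOVA with Bonferroni post hoc test.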
# [10] = Effect on water intake level in FFA4 (-/-) DIO mouse at 10 mg/kg, po dosed daily over 3 week period administered 15 mins before oral glucose challenge on first day measured after 21 days; format: ADME, organism-based; conditions: in vivo, 504 h
# [11] = Effect on water intake level in wild type DIO mouse at 10 mg/kg, po dosed daily over 3 week period administered 15 mins before oral glucose challenge on first day measured after 21 days; format: ADME, organism-based; conditions: in vivo, 504 h
# [12] = test system: Mus musculus; assay: Reduction in plasma glucose level in mouse at 10 mg/kg, po dosed 15 mins before oral glucose challenge by OGTT method; format: functional, organism-based
# Method in brief: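 Mice fasted 5 h and given compound orally at 10 mg/kg, 15 min before an oral glucose load of 3 g/kg. Tail-tip blood sampled under local anesthetic 30 min before and immediately before the load, and at 30, 60, 90, 120 and 180 min after it. Glucose measured in duplicate by glucose oxidase colorimetric assay; n=6 mice per group.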
# [13] = Lipophilicity, log D of the compound at pH 7.4; format: physicochemical; conditions: buffer
# [14] = Solubility in PBS buffer; format: physicochemical
# [15] = test system: Mus musculus; assay: Toxicity in FFA4 (-/-) DIO mouse assessed as reduction in body weight at 10 mg/kg, po dosed daily over 3 week period administered 15 mins before oral glucose challenge on first day measured after 21 days; format: organism-based; conditions: in vivo, 504 h
# [16] = organism: Homo sapiens; assay: Selectivity for human FFA4 over FFA3 (unknown origin)
# [17] = molecular target: T4, Free fatty acid receptor 4 (Mus musculus, UniProt Q7TMA4); assay: Agonist activity mouse FFA4 by Gq-dependent calcium mobilization assay; format: functional
# T4 sequence (Q7TMA4 whole entry): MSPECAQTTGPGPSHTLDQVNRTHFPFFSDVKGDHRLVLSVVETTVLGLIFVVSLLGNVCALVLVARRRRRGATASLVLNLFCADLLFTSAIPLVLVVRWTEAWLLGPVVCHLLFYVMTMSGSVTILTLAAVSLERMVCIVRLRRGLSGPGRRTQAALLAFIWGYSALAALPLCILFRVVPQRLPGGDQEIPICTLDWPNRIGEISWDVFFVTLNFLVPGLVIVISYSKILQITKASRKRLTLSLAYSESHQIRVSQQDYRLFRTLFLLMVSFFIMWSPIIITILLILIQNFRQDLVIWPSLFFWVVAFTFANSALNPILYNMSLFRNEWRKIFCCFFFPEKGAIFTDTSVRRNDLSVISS
# [18] = test system: Mus musculus; assay: Increase in plasma insulin level in wild type DIO mouse at 10 mg/kg, po dosed daily over 3 week period administered 15 mins before oral glucose challenge on first day measured 30 mins after glucose challenge by ELISA; format: functional, organism-based
# [19] = Effect on food intake level in FFA4 (-/-) DIO mouse at 10 mg/kg, po dosed daily over 3 week period administered 15 mins before oral glucose challenge on first day measured after 21 days; format: ADME, organism-based; conditions: in vivo, 504 h
# [20] = test system: Mus musculus; assay: Reduction in fasting plasma insulin level in wild type DIO mouse at 10 mg/kg, po dosed daily over 3 week period administered 15 mins before oral glucose challenge on first day measured after 21 days by ELISA; format: functional, organism-based
# Method in brief: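 DIO wild-type and FFA4(-/-) littermates (63% fat diet for 5 months) dosed 10 mg/kg po once daily for 21 days. Fasting blood collected into EDTA and spun at 3,000 g for 5 min at 4 °C; plasma stored at -80 °C. Insulin measured in duplicate by murine insulin ELISA, absorbance at 450 nm.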
# [21] = organism: Homo sapiens; assay: Selectivity for human FFA4 over human FFA1
# [22] = organism: Homo sapiens; assay: Selectivity for human FFA4 over FFA2 (unknown origin)
# [23] = test system: Mus musculus; assay: Toxicity in wild type DIO mouse assessed as reduction in body weight at 10 mg/kg, po dosed daily over 3 week period administered 15 mins before oral glucose challenge on first day measured after 21 days; format: organism-based; parameters: scale not given: the % may be the effect or the level left; conditions: in vivo, 504 h
# [24] = Effect on food intake level in wild type DIO mouse at 10 mg/kg, po dosed daily over 3 week period administered 15 mins before oral glucose challenge on first day measured after 21 days; format: ADME, organism-based; conditions: in vivo, 504 h
# [25] = test system: Mus musculus; assay: Reduction in glucose level in wild type DIO mouse at 10 mg/kg, po dosed daily over 3 week period administered 15 mins before oral glucose challenge on first day measured after 21 days by OGTT method; format: functional, organism-based
# [26] = molecular target: T4, Free fatty acid receptor 4; assay: Agonist activity mouse FFA4 by BRET based beta-arrestin-2 interaction assay
# Method in brief: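 Mouse FFA4 fused C-terminally to eYFP, co-transfected into HEK293 cells with β-arrestin-2–Renilla luciferase. After an HBSS wash, coelenterazine h (2.5 µM) for 15 min, with ligand added for the last 5 min, 37 °C. BRET read as the 535/475 nm luminescence ratio. Three-parameter sigmoidal curve fitting; 2-4 independent experiments.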
smiles,measurement,setting,value
O=S(=O)(Nc1ccc(Oc2ccccc2)cc1)c1ccc(F)cc1,IC50,[1],12.9 µM
same,EC50,[2]; read-out: pEC50 (converted),3.55 µM
same,Imax,[3],95%
same,Emax,[4],52%
Cc1ccc(Oc2cc(F)cc(N3Cc4ccccc4S3(=O)=O)c2)cc1,IC50,[1],2.88 µM
same,EC50,[2]; read-out: pEC50 (converted),0.437 µM
same,Imax,[3],52%
same,EC50,[5],1.1 µM
same,Emax,[6],38%
same,Emax,[4],91%
O=C1c2ccccc2C(=O)N1c1cc(F)cc(Oc2cccnc2)c1,EC50,[2]; read-out: pEC50 (converted),5.01 µM
same,Emax,[4],45%
Cc1cccc(Oc2cc(F)cc(N3Cc4ccccc4S3(=O)=O)c2)c1,IC50,[1],25.1 µM
same,EC50,[2]; read-out: pEC50 (converted),2.63 µM
same,Imax,[3],51%
same,EC50,[5],4.47 µM
same,Emax,[6],14%
same,Emax,[4],87%
O=S1(=O)c2ccccc2CN1c1cc(F)cc(OCc2ccccc2)c1,IC50,[1],2.45 µM
same,EC50,[2]; read-out: pEC50 (converted),> 100 µM
same,Imax,[3],36%
CN(c1ccc(Oc2ccccc2)cc1)S(=O)(=O)c1ccc(F)cc1,IC50,[1],10.7 µM
same,Imax,[3],57%
O=S1(=O)c2ccccc2CN1c1cccc(Oc2ccccc2)c1,IC50,[1],0.174 µM
same,EC50,[2]; read-out: pEC50 (converted),0.245 µM
same,Imax,[3],39%
same,EC50,[5],0.209 µM
same,Emax,[6],105%
same,Emax,[4],95%
Cc1ccc(S(=O)(=O)Nc2ccc(Oc3ccccc3)cc2)cc1,IC50,[1],10 µM
same,Imax,[3],100%
N#Cc1cccc(Oc2cc(F)cc(N3Cc4ccccc4S3(=O)=O)c2)c1,IC50,[1],3.39 µM
same,EC50,[2]; read-out: pEC50 (converted),5.75 µM
same,Imax,[3],52%
same,Emax,[4],83%
N#Cc1ccc(Oc2cc(F)cc(N3Cc4ccccc4S3(=O)=O)c2)cc1,IC50,[1],0.617 µM
same,EC50,[2]; read-out: pEC50 (converted),1.66 µM
same,Imax,[3],43%
same,EC50,[5],2.34 µM
same,Emax,[6],29%
same,Emax,[4],87%
O=S1(=O)c2ccccc2CN1c1cc(F)cc(Oc2ccccn2)c1,Activity,[7],Non-Toxic
same,solubility,[8],14 µM
same,Activity,[9],Active
same,Activity,[10],Non-Toxic
same,IC50,[1],> 100 µM
same,Activity,[11],Non-Toxic
same,Activity,[12],Active
same,EC50,[2]; read-out: EC50,0.128 µM
same,EC50,[2]; read-out: pEC50 (converted),0.123 µM
same,logD,[13],3.17
same,solubility,[14],1.3 µM
same,Activity,[15],Non-Toxic
same,Selectivity ratio,[16],> 300
same,EC50,[17],0.148 µM
same,EC50,[5],0.234 µM
same,Activity,[18],Active
same,Emax,[6],130%
same,Activity,[19],Non-Toxic
same,Activity,[20],Active
same,Selectivity ratio,[21],> 300
same,Selectivity ratio,[22],> 300
same,Activity,[23],7 to 9%
same,Emax,[4],98%
same,Activity,[24],Non-Toxic
same,Activity,[25],Active
same,EC50,[26],0.479 µM
